Hits are enriched below; roughly 4.7% of the tested compounds scored in any of these assays.
MrgX1 antag – antagonists of human MrgX1 receptor, primary screen, HEK293 cells, Fluo-4 calcium flux; Mas-related G-protein coupled receptor member X1 (Homo sapiens), Q96LB2; B-score at 10 µM; BAM8-22 antagonism; stronger effect = lower value; 1.3% of 310,000 active; AID 588676, 2011;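 active = calcium-response B-score plate-corrected more than 3 library SD below zero, starting fluorescence within 5 deviations, no agonist response on first addition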;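 note: peak minus trough fluorescence over baseline after final BAM8-22 challenge near maximal dose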
Target sequence (Q96LB2 whole entry, looked up): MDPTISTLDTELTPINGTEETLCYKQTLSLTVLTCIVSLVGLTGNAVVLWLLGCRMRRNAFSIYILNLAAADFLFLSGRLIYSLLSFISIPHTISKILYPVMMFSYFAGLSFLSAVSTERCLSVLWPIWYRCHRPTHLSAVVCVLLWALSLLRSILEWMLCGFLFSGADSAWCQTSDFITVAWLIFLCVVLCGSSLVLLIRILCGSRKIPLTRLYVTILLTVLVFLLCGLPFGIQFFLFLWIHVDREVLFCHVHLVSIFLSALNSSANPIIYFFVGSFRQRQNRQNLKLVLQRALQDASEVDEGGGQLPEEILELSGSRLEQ
MrgX1 agonist – agonists of human MrgX1 receptor, primary screen, HEK293 cells, Fluo-4 calcium flux; Mas-related G-protein coupled receptor member X1 (Homo sapiens), Q96LB2; Fluo-4 calcium fluorescence, agonist mode; stronger effect = higher value; B-score at 10 µM; 0.44% of 310,000 active; AID 588627, 2011;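 active = calcium response B-score plate-corrected fluorescence ratio at least 3 library SD, with starting fluorescence B-score inside 5 SD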
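Material: MrgX1-expressing HEK293 cells / Dosing: compound as first of three additions / Incubation: overnight seeding, then 1 h dark dye loading / Signal: Fluo-4 NW calcium fluorescence / Evaluation: B-scored fluorescence response ratio / Benchmarks: positive and negative control wells on each plate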
KCC2 mod – KCC2 cotransporter modulators, thallium flux, primary screen, cell-based, HEK293 KCC2, FluoZin-2 fluorescence, MLSMR; Solute carrier family 12 member 5 (Homo sapiens), Q9H2X9; KCC2 cells, thallium flux FluoZin-2 fluorescence; AID 1456, 2008; B-score of Tl+ flux slope (higher = more flux/activation; lower = inhibition) at 10 µM; 2.2% of 190,000 active;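 active = thallium flux slope and its plate-corrected score both differing from the plate sample mean at a set confidence after two filtering rounds, in either direction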;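 note: slope of fluorescence scaled to starting intensity during 10 to 20 s after thallium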
RGS4 act – RGS4 potentiators or activators, primary screen, cell-based, HEK293 M3R inducible RGS4, calcium flux; B-score at 10 µM; carbachol calcium flux Fluo4; stronger effect = lower value; AID 463111, 2010; 0.92% of 310,000 active;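 active = B-score of the integrated calcium signal more than 4 SD below the library mean, with starting fluorescence not abnormally high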;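 note: negative B-score means reduced calcium response which marks RGS4 activation or potentiation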
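Assay system: HEK293 FlpIn-TREx cells, stable M3R, doxycycline-inducible RGS4 / Probe or stimulus: carbachol, ECmax concentration / Times: overnight RGS4 induction, 30 min dye load 37 °C, 20 min compound RT / Signal: kinetic calcium fluorescence imaging with Fluo4-AM dye, 2 µM / Measure: Agonist-evoked peak-minus-minimum fluorescence over baseline, integrated ratio, B score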
MrgX1 PAM – positive allosteric modulators of MrgX1, primary screen, HEK293 cells, Fluo-4 calcium flux; FDSS; stronger effect = higher value; 0.63% of 310,000 active; AID 588675, 2011; Mas-related G-protein coupled receptor member X1 (Homo sapiens), Q96LB2; B-score at 10 µM;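 active = plate-corrected calcium response at least 3 library SD above typical, normal starting fluorescence, not activating the receptor alone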;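 note: compound read alongside a low EC10 to EC30 dose of BAM8-22 agonist; peak minus trough fluorescence over baseline measured at the second addition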
RGS4 block – RGS4 inhibitors, primary screen, cell-based, HEK293 M3R inducible RGS4, calcium flux; Regulator of G-protein signaling 4 (Homo sapiens), P49798; Fluo-4 calcium flux; stronger effect = higher value; triggered by carbachol at its EC20; B-score at 10 µM; 0.45% of 310,000 active; AID 463165, 2010;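 active = B-score, a plate-corrected calcium signal, over three deviations above library mean, with baseline fluorescence within five deviations of library mean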;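 note: RGS4 expression induced by doxycycline in cells with stable M3 receptor; B-score is computed from the integrated fluorescence ratio over baseline after carbachol; higher B-score means a larger calcium signal and so more RGS4 inhibition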
Target sequence (P49798 whole entry, looked up): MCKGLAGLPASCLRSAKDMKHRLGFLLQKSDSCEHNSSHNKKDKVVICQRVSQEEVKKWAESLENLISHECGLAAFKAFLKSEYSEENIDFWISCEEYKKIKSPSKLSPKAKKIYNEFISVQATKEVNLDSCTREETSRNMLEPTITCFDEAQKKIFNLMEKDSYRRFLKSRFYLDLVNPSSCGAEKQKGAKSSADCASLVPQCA
Each line names hits and unclear results; the compound was inactive in the other large screens.

Cc1nc(SC2CCOC2=O)c2c(C)c(C)sc2n1 (centres undefined)	KCC2 mod 7.1
CC1=CC(=O)C=C(C)C1=NOc1ccc([N+](=O)[O-])cc1	MrgX1 agonist 33
O=[N+]([O-])c1ccc(OCCCCN2CCCCC2)cc1	RGS4 act -7.63
NS(=O)(=O)c1ccc(Cl)cc1[N+](=O)[O-]	none
COc1ccc(N(C)C(=O)Cc2c(C(=O)O)n(C)c3ccccc23)c(OC)c1	none (no result: KCC2 mod)
COC(=O)C(C)NC(=O)C1CCCN1S(=O)(=O)c1cc(C)c(Cl)cc1C (centres undefined)	KCC2 mod -4.34
CCc1nnc(NC(=O)c2cccc(C(=O)Nc3nnc(CC)s3)n2)s1	MrgX1 PAM 27.4
COC(=O)c1ccc(NC(=O)c2cccc(C)c2[N+](=O)[O-])cc1	MrgX1 antag -6.3
CC(C)c1c(C(=O)N/N=C/C2CC=CCC2)nnn1-c1nonc1N (centres undefined)	none (no result: KCC2 mod)
Cc1ccc(OC(=O)C2c3ccccc3Oc3ccccc32)cc1C	RGS4 act -7.76
Cc1cc(Br)ccc1OCCCCN1CCCCC1	RGS4 act -7.05
Clc1ccc(OCCCN2CCCC2)cc1Cl	none
O=C(c1cc2ccccc2oc1=O)N(Cc1ccco1)C1CCS(=O)(=O)C1 (centres undefined)	KCC2 mod -4.69
Cc1nonc1NC(=O)CSc1nnc(N)s1	none (no result: KCC2 mod)
CCOC(=O)c1ccc2c(c1)n(CC)c(C)[n+]2CC	none (no result: KCC2 mod)
COc1ccc(-n2nc(C(=O)N3CCCCC3)c(C)c(C#N)c2=O)cc1	MrgX1 antag -5.8 (no result: KCC2 mod)
C[C@@H](CN1C(=O)C(=O)NC[C@@H]1C)NC(=O)CC12CC3CC(CC(C3)C1)C2	none (no result: KCC2 mod)
CCOc1ccc(CCNC(=O)COC(=O)/C=C/c2ccccc2OC)cc1OCC	MrgX1 PAM 15.6 (no result: KCC2 mod)
COc1ccc(/C=C2\C(=O)ON=C2c2cccc([N+](=O)[O-])c2)cc1	RGS4 block 6.8
O=C(Nc1nc(=O)c2ccccc2s1)c1ccccc1	KCC2 mod 41.7
COc1ccc2oc(C(=O)N3CCN(S(=O)(=O)c4cccc([N+](=O)[O-])c4)CC3)c(C)c2c1	MrgX1 PAM 16.5 (no result: KCC2 mod)
CC(=O)c1ccc(Nc2cc(C)nc3c(C)cccc23)cc1	none
O=[N+]([O-])c1ccc(N2CCN(Cc3ccccc3)CC2)s1	MrgX1 antag -5 (no result: KCC2 mod)
O=C(CN1C(=O)S/C(=C/c2ccc(N3CCOCC3)cc2)C1=O)N1CCOCC1	RGS4 act -7.24
Clc1cccc(NCc2nnc(SCc3ccc(Cl)cc3Cl)o2)c1	RGS4 act -8.59
CNC(=O)/C(C#N)=C/c1ccc(OCCOc2ccccc2)cc1	none (no result: KCC2 mod)
O=C1CN(C(=O)CSc2nc3cc(Cl)ccc3c(=O)n2Cc2ccccc2)c2ccccc2N1	KCC2 mod 24
N#Cc1c(-c2ccccc2)nc(SCc2cccc(Cl)c2)[nH]c1=O	none (no result: KCC2 mod)
C=C(C)COc1ccc(-c2[nH]ncc2Oc2ccccc2OC)c(O)c1	none (no result: KCC2 mod)
O=C(Nc1ccc(N2CCCCC2)cc1)c1ccccc1	none (no result: KCC2 mod)
O=C(Nc1ccc(S(=O)(=O)Nc2ncccn2)cc1)c1ccccc1Br	none (no result: KCC2 mod)
COc1ccc(OCC(=O)NC(=S)Nc2ccc(N3CCOCC3)c(Cl)c2)cc1	KCC2 mod 35.8
Cc1nn(-c2ccccc2)c(C)c1NC(=O)COC(=O)c1cc(Br)ccc1O	RGS4 act -7.15 (no result: KCC2 mod)
Cc1ccccc1Nc1nc(N)nc(CSc2n[nH]c(N)n2)n1	none
COC(=O)c1cnc(NNS(=O)(=O)c2ccc(Cl)cc2)nc1C(F)(F)F	none
COc1ccc(Cl)cc1NC(=O)NCc1ccc2c(c1)OCO2	none (no result: KCC2 mod)
Cc1cc(C)n(/N=C/c2ccccc2O)c(=O)c1	none
S=C(Nc1cccc(Cl)c1)NC1CC2CCCC(C1)N2C1CCCC1 (centres undefined)	none
CN(C)c1ccc(C(=O)/C=C/c2cccnc2)cc1	none (no result: KCC2 mod)
C=CCn1c(SCC(=O)N2CCOCC2)nnc1C(C)NC(=O)c1ccccc1 (centres undefined)	MrgX1 antag -5.36 (no result: KCC2 mod)
O=C(OCC(=O)N1CCN(C(=O)c2ccco2)CC1)c1ccccc1	none
Cc1ccsc1/C=N/NC(=O)c1ccc2c(c1)OCCO2	none
CCOC(=O)c1c(NC(=O)c2ccccc2C(=O)O)sc2c1CCC2	none (no result: KCC2 mod)
COc1ccccc1C(=O)NC(CCSC)C(=O)OC(C)C(N)=O (centres undefined)	MrgX1 PAM 12
S=c1[nH]nc(C2COc3ccccc3O2)o1 (centres undefined)	KCC2 mod -6.9
CC(=O)c1cnc2c(-c3ccc(Cl)cc3)cnn2c1C	none (no result: RGS4 act, RGS4 block)
Cc1ccc(C(=O)Nc2cccc(C(=O)NC3CCCC3)c2)cc1	none (no result: KCC2 mod)
N#C/C(=C\c1cccs1)Sc1nc2ccccc2s1	MrgX1 antag -5.3
COc1cc(/C=C2/C(=N)N3C(=NC2=O)SN=C3S(C)(=O)=O)ccc1OC(=O)c1ccco1	MrgX1 PAM 18 (no result: KCC2 mod)
Cc1c(CCC(=O)N2CCC[C@H]2C(=O)O)c(=O)oc2c(C)c3oc4c(c3cc12)CCCC4	MrgX1 PAM 7.23 (no result: KCC2 mod)
C=CCN(CC=C)S(=O)(=O)c1ccc(NC(=S)NC(=O)c2ccco2)cc1	KCC2 mod 8.1
CCOC(=O)N1CCN(C(=O)c2ccc3c(c2)NC(=O)/C(=C\c2cccc(C)c2)S3)CC1	none (no result: KCC2 mod)
Cc1nc(SCC(=O)N2CCOCC2)c2c(C)c(C)sc2n1	none (no result: KCC2 mod)
COc1cc(OC)cc(-c2nnc(Sc3ccc(C=O)cc3[N+](=O)[O-])o2)c1	MrgX1 antag -4.5, RGS4 block 7.2 (no result: KCC2 mod)
S=c1[nH]nc(-c2ccccn2)n1/N=C/c1ccc(Br)s1	KCC2 mod 26
CN(c1ccc(OCC(=O)OCC(=O)Nc2ccccc2)cc1)S(=O)(=O)c1cccs1	none
COc1ccc(CN(CCNC(=O)CCCCC(=O)NCCN(Cc2ccc(OC)cc2)C(C)C)C(C)C)cc1	RGS4 act -9.2 (no result: KCC2 mod)
S=C(N/N=C/c1ccccc1)N1CCOCC1	KCC2 mod 16.3
CCc1cccc(NC(=O)CSc2nc3c(c(=O)[nH]2)CCCC3)c1	none
C=CCOc1ccc(/C=C2\SC(=S)N(C(C(=O)O)c3ccccc3)C2=O)cc1 (centres undefined)	RGS4 act -9.3 (no result: MrgX1 antag, MrgX1 agonist, MrgX1 PAM)
CCCn1c(=O)c2ccccc2n2c(SCc3c(C(=O)OCC)oc4ccccc34)nnc12	none
